Calls of active or inactive are those of the source. The calls are words filed in the database; no cut-off is given here.
Key:
B2 bradykinin receptor [1] = molecular target: T1, B2 bradykinin receptor (Homo sapiens, UniProt P30411); assay: Displacement of [3H]-Bradykinin from human bradykinin B2 receptor expressed in CHO cells membrane after 60 mins by scintillation counting; format: cell membranes
T1 sequence (P30411 whole entry): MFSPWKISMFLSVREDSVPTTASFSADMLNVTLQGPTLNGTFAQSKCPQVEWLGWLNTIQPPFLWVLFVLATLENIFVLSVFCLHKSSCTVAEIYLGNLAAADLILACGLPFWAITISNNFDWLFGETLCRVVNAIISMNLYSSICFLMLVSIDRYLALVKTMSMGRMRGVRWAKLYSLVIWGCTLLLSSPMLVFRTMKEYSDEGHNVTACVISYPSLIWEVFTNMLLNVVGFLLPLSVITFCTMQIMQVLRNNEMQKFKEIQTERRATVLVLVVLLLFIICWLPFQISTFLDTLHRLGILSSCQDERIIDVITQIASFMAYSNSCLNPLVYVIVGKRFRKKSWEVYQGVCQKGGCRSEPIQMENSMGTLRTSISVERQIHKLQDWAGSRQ

B1 bradykinin receptor = molecular target: T2, B1 bradykinin receptor (Homo sapiens, UniProt P46663); assay: Displacement of [3H][desArg9]Lys-Bradykinin from human bradykinin B1 receptor expressed in CHO cells; format: cell-based
T2 sequence (P46663 whole entry): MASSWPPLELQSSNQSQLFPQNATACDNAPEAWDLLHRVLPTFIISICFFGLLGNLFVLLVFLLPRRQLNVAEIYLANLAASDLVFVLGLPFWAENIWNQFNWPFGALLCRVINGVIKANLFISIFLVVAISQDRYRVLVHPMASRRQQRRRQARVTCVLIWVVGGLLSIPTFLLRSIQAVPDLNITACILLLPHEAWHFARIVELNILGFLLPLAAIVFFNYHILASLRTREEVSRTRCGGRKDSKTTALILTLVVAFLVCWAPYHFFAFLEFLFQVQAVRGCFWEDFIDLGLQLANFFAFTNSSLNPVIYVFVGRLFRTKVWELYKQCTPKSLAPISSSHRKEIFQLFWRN

[2] = molecular target: T3, B2 bradykinin receptor (Homo sapiens) (UniProt P30411); assay: (§1) Reversible antagonist activity at human bradykinin B2 receptor expressed in dhfr-deficient CHO cells assessed as inhibition of bradykinin-induced inositol monophosphate accumulation at 100 nM preincubated for 15 mins prior bradykinin induction measured after 30 mins washout by liquid scintillation spectrometry; format: functional, cell-based
T3 sequence (whole entry): T1 sequence (P30411 whole entry)
Method in brief: (§2)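 Washout in the IP accumulation assay in CHO/hB2R cells: antagonist (3 µM or 100 nM) pre-incubated 15 min, with medium then fully replaced every 15 min in washed cells. BK (2 nM) added and the reaction stopped after one hour; IP formed quantified. Expressed as % inhibition of time-matched BK responses in vehicle-pre-incubated cells.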

[3] = molecular target: T3, B2 bradykinin receptor (Homo sapiens); assay: as §1, with “15” for “30”; format: functional, cell-based; method in brief: as §2
[4] = molecular target: T3, B2 bradykinin receptor (Homo sapiens); assay: as §1, with “45” for “30”; format: functional, cell-based; method in brief: as §2
B2 bradykinin receptor [5] = molecular target: T1, B2 bradykinin receptor; assay: Antagonist activity at human bradykinin B2 receptor expressed in dhfr-deficient CHO cells assessed as inhibition of bradykinin-induced inositol monophosphate accumulation preincubated for 15 mins prior bradykinin induction measured after 40 mins by liquid scintillation spectrometry; format: functional, cell-based; settings: read-out: pA2 (converted)
Method in brief: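 CHOdhfr-/hB2R cells (1.8×10^5/well) plated overnight at 37 °C, labelled 24 h with myo-[3H]inositol (1 uCi/well). Antagonist pre-incubation 15 min, then BK 1×10^-11 to 1×10^-5 M for 40 min at 37 °C in Hepes pH 7.4 buffer with 25 mM LiCl. IP1 radioactivity by liquid scintillation. Agonist curves fitted for EC50; pA2 = log(CR−1) − log[antagonist].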

Cavia porcellus = assay: Inhibition of bradykinin-induced bronchoconstriction in anesthetized Dunkin-Hartley guinea pig at […], it 5 mins prior bradykinin-induction for every 30 mins up to 210 mins; format: functional, organism-based
Method in brief: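 Anaesthetized male Dunkin Hartley guinea pigs, 350–400 g. Compound given intratracheally, then repeated iv BK challenges (10 nmol/kg) with bronchoconstriction recorded.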

**Q.** How did the Ki (B2 bradykinin receptor [1]) turn out when `Cc1cc(C)c2cccc(OCc3c(Cl)ccc(S(=O)(=O)NC4(C(=O)N5CCN(C(=O)[C@@H](N)CCCNC(=N)N)CC5)CCOCC4)c3Cl)c2n1` was run?
**A.** 0.126 nM

**Q.** What about the Ki (B1 bradykinin receptor) of the same compound?
**A.** > 10000 nM

**Q.** With `Cc1cc(C)c2cccc(OCc3c(Cl)ccc(S(=O)(=O)NC4(C(=O)N5CC[N+]6(CCCCC6)CC5)CCOCC4)c3Cl)c2n1` as the compound, how does the inhibition [2] read?
**A.** 9%

**Q.** And the Ki (B2 bradykinin receptor [1])?
**A.** 0.398 nM

**Q.** And the inhibition [3]?
**A.** 72%

**Q.** What about the inhibition [4] of the same compound?
**A.** -0%

**Q.** And the Ki (B1 bradykinin receptor)?
**A.** > 10000 nM

**Q.** What about the Kb (B2 bradykinin receptor [5]) of the same compound?
**A.** 2.63 nM

**Q.** What does the source list for `Cc1cc(C)c2cccc(OCc3c(Cl)ccc(S(=O)(=O)NC4(C(=O)N5CC[N+]6(CCCC6)CC5)CCOCC4)c3Cl)c2n1`?
**A.** Ki (B2 bradykinin receptor [1]): 0.631 nM; Ki (B1 bradykinin receptor): > 10000 nM; Kb (B2 bradykinin receptor [5]): 3.16 nM

**Q.** What does the source list for `Cc1cc(C)c2cccc(OCc3c(Cl)ccc(S(=O)(=O)NC4(C(=O)N5CCN(C(=O)CCCCC[N+](C)(C)C)CC5)CCOCC4)c3Cl)c2n1`?
**A.** Ki (B2 bradykinin receptor [1]): 0.126 nM; Ki (B1 bradykinin receptor): > 10000 nM; Kb (B2 bradykinin receptor [5]): 0.794 nM

**Q.** `Cc1cc(C)c2cccc(OCc3c(Cl)ccc(S(=O)(=O)NC4(C(=O)N5CC[N+]6(CC5)CC[N+](C)(C)CC6)CCOCC4)c3Cl)c2n1` was tested. Which Ki (B2 bradykinin receptor [1]) did it give?
**A.** 0.251 nM

**Q.** And the Ki (B1 bradykinin receptor)?
**A.** > 10000 nM

**Q.** And the Kb (B2 bradykinin receptor [5])?
**A.** 5.01 nM

**Q.** Which Ki (B2 bradykinin receptor [1]) does the source give for `Cc1cc(C)c2cccc(OCc3c(Cl)ccc(S(=O)(=O)NC4(C(=O)N5CCN(C(=O)CCCCCC[N+](C)(C)C)CC5)CCOCC4)c3Cl)c2n1` here?
**A.** 0.2 nM

**Q.** What about the Ki (B1 bradykinin receptor) of the same compound?
**A.** > 10000 nM

**Q.** What about the Kb (B2 bradykinin receptor [5]) of the same compound?
**A.** 1.26 nM

**Q.** With `Cc1cc(C)c2cccc(OCc3c(Cl)ccc(S(=O)(=O)NC4(C(=O)N5CC[N+](C)(CC[N+](C)(C)C)CC5)CCOCC4)c3Cl)c2n1` as the compound, how does the Ki (B2 bradykinin receptor [1]) read?
**A.** 0.251 nM

**Q.** And the Ki (B1 bradykinin receptor)?
**A.** > 10000 nM

**Q.** What about the Kb (B2 bradykinin receptor [5]) of the same compound?
**A.** 3.16 nM

**Q.** Which results are given for `Cc1cc(C)c2cccc(OCc3c(Cl)ccc(S(=O)(=O)NC4(C(=O)N5CCC(CNCC[N+](C)(C)C)CC5)CCOCC4)c3Cl)c2n1`?
**A.** Ki (B2 bradykinin receptor [1]): 0.2 nM; Ki (B1 bradykinin receptor): > 10000 nM; Kb (B2 bradykinin receptor [5]): 2.51 nM

**Q.** What does the source list for `Cc1cc(C)c2cccc(OCc3c(Cl)ccc(S(=O)(=O)NC4(C(=O)N5CCN(C(=O)[C@@H](N)CCC[N+](C)(C)C)CC5)CCOCC4)c3Cl)c2n1` [FASITIBANT]?
**A.** inhibition (Cavia porcellus): Active; Ki (B1 bradykinin receptor): > 10000 nM

**Q.** With `Cc1cc(C)c2cccc(OCc3c(Cl)ccc(S(=O)(=O)NC4(C(=O)N5CCC(C[N+](C)(C)C)CC5)CCOCC4)c3Cl)c2n1` as the compound, how does the Ki (B2 bradykinin receptor [1]) read?
**A.** 0.398 nM

**Q.** And the Ki (B1 bradykinin receptor)?
**A.** > 10000 nM

**Q.** And the Kb (B2 bradykinin receptor [5])?
**A.** 5.01 nM

**Q.** Which results are given for `Cc1cc(C)c2cccc(OCc3c(Cl)ccc(S(=O)(=O)NC4(C(=O)N5CCN(C(=O)[C@@H](N)CCCN)CC5)CCOCC4)c3Cl)c2n1`?
**A.** Ki (B2 bradykinin receptor [1]): 0.0501 nM; Ki (B1 bradykinin receptor): > 10000 nM; Kb (B2 bradykinin receptor [5]): 0.724 nM

**Q.** With `Cc1cc(C)c2cccc(OCc3c(Cl)ccc(S(=O)(=O)NC4(C(=O)N5CC[N+](C)(CCCCC[N+](C)(C)C)CC5)CCOCC4)c3Cl)c2n1` as the compound, how does the Ki (B2 bradykinin receptor [1]) read?
**A.** 0.0501 nM

**Q.** What about the Ki (B1 bradykinin receptor) of the same compound?
**A.** > 10000 nM

**Q.** What about the Kb (B2 bradykinin receptor [5]) of the same compound?
**A.** 2.51 nM

**Q.** What does the source list for `Cc1cc(C)c2cccc(OCc3c(Cl)ccc(S(=O)(=O)NC4(C(=O)N5CCN(C(=O)C[N+](C)(C)C)CC5)CCOCC4)c3Cl)c2n1`?
**A.** Ki (B2 bradykinin receptor [1]): 0.0794 nM; Ki (B1 bradykinin receptor): > 10000 nM; Kb (B2 bradykinin receptor [5]): 0.794 nM

**Q.** What does the source list for `Cc1cc(C)c2cccc(OCc3c(Cl)ccc(S(=O)(=O)NC4(C(=O)N5CCN(C(=O)CCCCN(C)C)CC5)CCOCC4)c3Cl)c2n1`?
**A.** Ki (B2 bradykinin receptor [1]): 0.1 nM; Ki (B1 bradykinin receptor): > 10000 nM; Kb (B2 bradykinin receptor [5]): 0.437 nM

**Q.** Which results are given for `Cc1cc(C)c2cccc(OCc3c(Cl)ccc(S(=O)(=O)NC4(C(=O)N5CCN(CC[N+](C)(C)C)CC5)CCOCC4)c3Cl)c2n1`?
**A.** Ki (B2 bradykinin receptor [1]): 0.794 nM; Ki (B1 bradykinin receptor): > 10000 nM

**Q.** For `Cc1cc(C)c2cccc(OCc3c(Cl)ccc(S(=O)(=O)NC4(C(=O)N5CCC(CCC[N+](C)(C)C)CC5)CCOCC4)c3Cl)c2n1`, which Ki (B2 bradykinin receptor [1]) is on record?
**A.** 0.501 nM

**Q.** And the Ki (B1 bradykinin receptor)?
**A.** > 10000 nM

**Q.** And the Kb (B2 bradykinin receptor [5])?
**A.** 1.58 nM

**Q.** For `Cc1cc(C)c2cccc(OCc3c(Cl)ccc(S(=O)(=O)NC4(C(=O)N5CCN(CCCCCC[N+](C)(C)C)CC5)CCOCC4)c3Cl)c2n1`, which Ki (B2 bradykinin receptor [1]) is on record?
**A.** 0.0631 nM

**Q.** What about the Ki (B1 bradykinin receptor) of the same compound?
**A.** > 10000 nM

**Q.** What about the Kb (B2 bradykinin receptor [5]) of the same compound?
**A.** 0.794 nM

Source: ChEMBL document CHEMBL1955756, “Design and synthesis of novel sulfonamide-containing bradykinin hB(2) receptor antagonists. Synthesis and structure-relationships of α,α-tetrahydropyranylglycine” (Bioorg Med Chem, 2012)
